Published values from different studies.
Lines come from different studies, so protocols differ.
CDK8 with cyclin C: Cyclin-dependent kinase 8, with cyclin C (CDK8, Homo sapiens, UniProt P49336)
CDK8: Cyclin-dependent kinase 8 (CDK8, Homo sapiens, UniProt P49336)

O=C(Nc1cnn(-c2csc(C(=O)NC3COC3)c2)c1)Nc1ccccc1Cl — remaining activity (CDK8 with cyclin C; enzyme activity; inhibitor; 5 µM): 101%
C[C@H](c1ccnc(Nc2nc3ccc(-c4cc(N(C)C)ncn4)cc3[nH]2)c1)N1CCN(C(=O)CC(F)(F)F)CC1 — remaining binding (CDK8; cell-free assay; competition with immobilised ligand; 0.1 µM): 96%
Cn1c2c(c3ccccc31)C(C#N)C(C)(C)NC2=O (stereo not shown) — ΔTm (CDK8; thermal stability; DSF; 10 µM): 0.8 °C
CN1CCN(C(=O)c2ccc3cc(CCNc4ccnc5ccc(C#N)cc45)ccc3c2)CC1 — kon (CDK8 with cyclin C; binding; TR-FRET): 878000 M⁻¹ s⁻¹
CCN1CCC2(CC1)NC(=O)c1c(c3ccc(Cl)c(Cl)c3n1C)C2C#N (racemic) — ΔTm (CDK8; thermal stability; DSF; 10 µM): 1.2 °C
CC(C)(C)c1nc(-c2cccc(NS(=O)(=O)c3c(F)cccc3F)c2F)c(-c2ccnc(N)n2)s1 — remaining activity (CDK8 with cyclin C; enzyme activity; inhibitor; radiometric; 1 µM): 109%
Cc1ccc(C(=O)Nc2ccc(CN3CCN(C)CC3)c(C(F)(F)F)c2)cc1C#Cc1cnc2cccnn12 — remaining activity (CDK8; enzyme activity; inhibitor; 23.5 nM): 9.5%
CS(=O)(=O)N1CCCC(NC(=O)[C@H](CCC2CCCCC2)NC(=O)c2ccc(CNC(=O)c3cnc4ccccn34)cc2)C1 (stereo partly shown) — remaining binding (CDK8; cell-free assay; competition with immobilised ligand; 0.1 µM): 42%
Cn1c2c(Cl)c(Cl)ccc2c2cn[nH]c(=O)c21 — ΔTm (CDK8; thermal stability; DSF; 10 µM): 1 °C
CC(C)CC(=O)N1CCc2nc(-c3ccc(Br)cc3)nc(N(C)Cc3ccccc3)c2C1 — remaining binding (CDK8; cell-free assay; competition with immobilised ligand; 0.1 µM): 82%
Cc1sc(C(=O)NC2COC2)cc1-n1cc(NC(=O)Nc2c(F)cccc2Cl)cn1 — remaining activity (CDK8 with cyclin C; enzyme activity; inhibitor; 10 µM): 92.7%
Cc1c(NC(=O)c2cc(C(N)=O)nc3cc(F)ccc23)c(C(F)(F)F)nn1Cc1ccc(C(C)(C)C)cc1 — remaining binding (CDK8; cell-free assay; competition with immobilised ligand; 1 µM): 100%
Cn1c2c(c3ccc(Cl)c(Cl)c31)C(C#N)C1(CCCCC1)NC2=O (racemic) — ΔTm (CDK8; thermal stability; DSF; 10 µM): 0.4 °C
